Drawing on ChEMBL document CHEMBL1129335, “Synthesis and structure-activity relationships of 2-substituted D-tryptophan-containing peptidic endothelin receptor antagonists: importance of the C-2 substituent of the D-tryptophan residue for endothelin A and B receptor subtype selectivity” (J Med Chem, 1996), this text covers IC50 for 33 molecules.

The target in assay [1] is T1, Endothelin receptor type B (Sus scrofa, UniProt P35463).
T1 sequence (P35463 whole entry): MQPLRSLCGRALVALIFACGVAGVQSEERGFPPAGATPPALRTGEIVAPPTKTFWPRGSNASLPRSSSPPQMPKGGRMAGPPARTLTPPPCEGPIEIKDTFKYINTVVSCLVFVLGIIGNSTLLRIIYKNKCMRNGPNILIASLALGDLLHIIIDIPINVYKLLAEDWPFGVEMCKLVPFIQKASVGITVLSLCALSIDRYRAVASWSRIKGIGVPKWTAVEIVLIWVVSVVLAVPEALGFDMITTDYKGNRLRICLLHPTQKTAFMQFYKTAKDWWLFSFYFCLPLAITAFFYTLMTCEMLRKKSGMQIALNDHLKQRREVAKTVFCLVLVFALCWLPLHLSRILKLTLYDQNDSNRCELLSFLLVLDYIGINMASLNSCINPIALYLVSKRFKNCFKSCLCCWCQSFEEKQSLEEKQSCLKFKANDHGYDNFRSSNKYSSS
Briefly: Binding affinity towards endothelin B receptor in porcine cerebellum membranes. The class given is cell membranes, Membrane. The method, boiled down:
(§1)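 Competitive binding in porcine membranes: aortic smooth muscle for ETA and cerebellum for ETB, run by a previously reported method. Variation was generally within 10%.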

In a further assay the target is T2, Endothelin-1 receptor (Sus scrofa, UniProt Q29010).
T2 sequence (Q29010 whole entry): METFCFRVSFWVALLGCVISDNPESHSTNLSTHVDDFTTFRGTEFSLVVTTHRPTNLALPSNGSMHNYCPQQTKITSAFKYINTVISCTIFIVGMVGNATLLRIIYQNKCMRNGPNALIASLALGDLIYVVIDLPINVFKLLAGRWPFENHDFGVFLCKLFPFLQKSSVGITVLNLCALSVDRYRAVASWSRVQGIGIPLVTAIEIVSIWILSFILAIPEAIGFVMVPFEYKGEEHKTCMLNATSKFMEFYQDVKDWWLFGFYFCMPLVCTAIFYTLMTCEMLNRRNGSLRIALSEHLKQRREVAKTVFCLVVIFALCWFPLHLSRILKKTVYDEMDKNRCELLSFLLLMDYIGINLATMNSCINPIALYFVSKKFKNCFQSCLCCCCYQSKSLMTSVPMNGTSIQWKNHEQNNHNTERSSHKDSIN
The assay is described as follows: Binding affinity towards endothelin A receptor in porcine aortic smooth muscle membranes. The method, boiled down:
as §1

For `CSCCC(NC(=O)[C@@H](Cc1c(Br)[nH]c2ccccc12)NC(=O)C(CC(C)C)NC(=O)N1[C@H](C)CCC[C@@H]1C)C(=O)O` (stereo partly specified), the IC50 turned out to be 4.5 nM in assay [1] and 2.2 nM at Endothelin-1 receptor.

As to `Cc1[nH]c2ccccc2c1C[C@H]1NC(=O)[C@H](CC(C)C)NC(=O)[C@@H](C(C)C)NC(=O)[C@@H]2CCCN2C(=O)[C@@H](CC(=O)O)NC1=O`, the IC50 in assay [1] was 870 nM; at Endothelin-1 receptor, 51 nM.

Take `Cc1[nH]c2ccccc2c1C[C@@H](NC(=O)C(NC(=O)N1[C@H](C)CCC[C@@H]1C)C1CC1)C(=O)NC(Cc1c[nH]cn1)C(=O)O` (stereo partly specified): the IC50 is 170 nM in assay [1] and 4.8 nM on Endothelin-1 receptor.

Regarding `CCCCC(NC(=O)[C@@H](Cc1c(C)[nH]c2ccccc12)NC(=O)C(CC(C)C)NC(=O)N1[C@H](C)CCC[C@@H]1C)C(=O)O` (stereo partly specified), the values for the IC50 (in assay [1]; at Endothelin-1 receptor) were 13 nM and 9.6 nM, respectively.

For the molecule `CCCCC(NC(=O)[C@@H](Cc1c(C)[nH]c2ccccc12)NC(=O)C(NC(=O)N1[C@H](C)CCC[C@@H]1C)C1CC1)C(=O)O` (stereo partly specified), the results for the IC50 (in assay [1]; at Endothelin-1 receptor) were 2.9 nM and 5.7 nM, respectively.

In the case of `CCCCC(NC(=O)[C@@H](Cc1c(Cl)[nH]c2ccccc12)NC(=O)C(CCC)NC(=O)N1[C@H](C)CCC[C@@H]1C)C(=O)O` (stereo partly specified), the results for the IC50 (in assay [1]; on Endothelin-1 receptor) were 7.9 nM and 20 nM, respectively.

For `CC(C)CC(NC(=O)N1[C@H](C)CCC[C@@H]1C)C(=O)N[C@H](Cc1c(Br)[nH]c2ccccc12)C(=O)NC(Cc1cnc[nH]1)C(=O)O` (stereo partly specified), the IC50 in assay [1] was found to be 76 nM; on Endothelin-1 receptor it was 3.8 nM.

Turning to `CCCCC(NC(=O)[C@@H](Cc1c(Cl)[nH]c2ccccc12)NC(=O)C(NC(=O)N1[C@H](C)CCC[C@@H]1C)C(C)C)C(=O)O` (stereo partly specified), the IC50 in assay [1] amounted to 4.6 nM; on Endothelin-1 receptor, 33 nM.

Consider `CCCCC(NC(=O)[C@@H](Cc1c(Cl)[nH]c2ccccc12)NC(=O)C(NC(=O)N1[C@H](C)CCC[C@@H]1C)C1CCCC1)C(=O)O` (stereo partly specified), for which the IC50 came to 2.7 nM in assay [1] and 46 nM at Endothelin-1 receptor.

With `CCCSCC(NC(=O)[C@@H](Cc1c(Br)[nH]c2ccccc12)NC(=O)C(CC(C)C)NC(=O)N1[C@H](C)CCC[C@@H]1C)C(=O)O` (stereo partly specified), the IC50 in assay [1] was found to be 1.9 nM; at Endothelin-1 receptor, 2.4 nM.

Take `CCCC(NC(=O)[C@@H](Cc1c(C#N)[nH]c2ccccc12)NC(=O)C(NC(=O)N1[C@H](C)CCC[C@@H]1C)C(C)C)C(=O)O` (stereo partly specified): the IC50 is 5.6 nM in assay [1] and 3000 nM on Endothelin-1 receptor.

With `CCCCC(NC(=O)[C@@H](Cc1c(C#N)[nH]c2ccccc12)NC(=O)C(NC(=O)N1[C@H](C)CCC[C@@H]1C)C(C)C(C)C)C(=O)O` (stereo partly specified), the IC50 in assay [1] came out at 7.1 nM; on Endothelin-1 receptor it was 810 nM.

Take `CCCCC(NC(=O)[C@@H](Cc1c(Cl)[nH]c2ccccc12)NC(=O)C(CCCC)NC(=O)N1[C@H](C)CCC[C@@H]1C)C(=O)O` (stereo partly specified): the figures for the IC50 (in assay [1]; at Endothelin-1 receptor) were 6.1 nM and 9 nM, respectively.

For `CCCCCC[C@@H](NC(=O)[C@@H](Cc1c(Br)[nH]c2ccccc12)NC(=O)C(CC(C)C)NC(=O)N1[C@H](C)CCC[C@@H]1C)C(=O)O` (stereo partly specified), the IC50 came out at 1900 nM in assay [1] and 110 nM on Endothelin-1 receptor.

With `CC(C)CC(NC(=O)[C@@H](Cc1c(Br)[nH]c2ccccc12)NC(=O)C(CC(C)C)NC(=O)N1[C@H](C)CCC[C@@H]1C)C(=O)O` (stereo partly specified), the IC50 stood at 14 nM in assay [1] and 21 nM on Endothelin-1 receptor.

Consider `C=CCC(NC(=O)[C@@H](Cc1c(Br)[nH]c2ccccc12)NC(=O)C(CC(C)C)NC(=O)N1[C@H](C)CCC[C@@H]1C)C(=O)O` (stereo partly specified), for which the IC50 in assay [1] worked out at 4.2 nM; at Endothelin-1 receptor, 9.8 nM.

Regarding `CCCCC(NC(=O)[C@@H](Cc1c(C#N)[nH]c2ccccc12)NC(=O)C(CC(C)C)NC(=O)N1[C@H](C)CCC[C@@H]1C)C(=O)O` (stereo partly specified), the IC50 in assay [1] is 1.6 nM; at Endothelin-1 receptor, 470 nM.

As for `Cc1[nH]c2ccccc2c1C[C@@H](NC(=O)C(CC(C)C)NC(=O)N1[C@H](C)CCC[C@@H]1C)C(=O)NC(Cc1c[nH]cn1)C(=O)O` (stereo partly specified), the IC50 came to 99 nM in assay [1] and 2.8 nM at Endothelin-1 receptor.

Turning to `CCCCC(NC(=O)[C@@H](Cc1c(Br)[nH]c2ccccc12)NC(=O)C(CC(C)C)NC(=O)N1CCCCC1)C(=O)O` (stereo partly specified), the IC50 came to 110 nM in assay [1] and 26 nM at Endothelin-1 receptor.

In the case of `CCCCC(NC(=O)[C@@H](Cc1c(Br)[nH]c2ccccc12)NC(=O)C(CC(C)C)NC(=O)N1CCCCCC1)C(=O)O` (stereo partly specified), the IC50 is 28 nM in assay [1] and 9.1 nM on Endothelin-1 receptor.

Turning to `CCCCC(NC(=O)[C@@H](Cc1c(Cl)[nH]c2ccccc12)NC(=O)C(CC1CC1)NC(=O)N1[C@H](C)CCC[C@@H]1C)C(=O)O` (stereo partly specified), the IC50 in assay [1] turned out to be 6.2 nM; on Endothelin-1 receptor, 14 nM.

As to `CC(C)CC(NC(=O)N1[C@H](C)CCC[C@@H]1C)C(=O)N[C@H](Cc1c(Br)[nH]c2ccccc12)C(=O)NC(Cc1c[nH]c2ccccc12)C(=O)O` (stereo partly specified), the IC50 in assay [1] is 1100 nM; at Endothelin-1 receptor, 6.7 nM.

Take `CCCCC(NC(=O)[C@@H](Cc1c(Br)[nH]c2ccccc12)NC(=O)C(CC(C)C)NC(=O)N1[C@H](C)CCC[C@@H]1C)C(=O)O` (stereo partly specified): the IC50 in assay [1] is 2.5 nM; at Endothelin-1 receptor, 5.6 nM.

For `CCCCC(NC(=O)[C@@H](Cc1c(CC)[nH]c2ccccc12)NC(=O)C(CC(C)C)NC(=O)N1[C@H](C)CCC[C@@H]1C)C(=O)O` (stereo partly specified), the IC50 in assay [1] turned out to be 5 nM; on Endothelin-1 receptor, 180 nM.

For `CCCCC(NC(=O)[C@@H](Cc1c(Br)[nH]c2ccccc12)NC(=O)C(CC(C)C)NC(=O)N1CCCC1)C(=O)O` (stereo partly specified), the IC50 in assay [1] was determined as 2700 nM; on Endothelin-1 receptor, 160 nM.

Turning to `CCCCC(NC(=O)[C@@H](Cc1c(Br)[nH]c2ccccc12)NC(=O)C(CC(C)C)NC(=O)N1CCCCC1C)C(=O)O` (stereo partly specified), the IC50 in assay [1] was determined as 34 nM; on Endothelin-1 receptor, 8.1 nM.

For `CCCCC(NC(=O)[C@@H](Cc1c(Cl)[nH]c2ccccc12)NC(=O)C(CC(C)C)NC(=O)N1[C@H](C)CCC[C@@H]1C)C(=O)O` (stereo partly specified), the values for the IC50 (in assay [1]; on Endothelin-1 receptor) were 5.6 nM and 15 nM, respectively.

`Cc1[nH]c2ccccc2c1C[C@H]1NC(=O)[C@H](C2CC2)NC(=O)[C@@H](C(C)C)NC(=O)[C@@H]2CCCN2C(=O)[C@@H](CC(=O)O)NC1=O`: the IC50 in assay [1] worked out at 270 nM; on Endothelin-1 receptor, 8.1 nM.

Regarding `CCCCC(NC(=O)[C@@H](Cc1c(Br)[nH]c2ccccc12)NC(=O)C(CC(C)C)NC(=O)N1CCCCCCC1)C(=O)O` (stereo partly specified), the IC50 in assay [1] came out at 26 nM; at Endothelin-1 receptor, 27 nM.

With `CCCC(NC(=O)[C@@H](Cc1c(Br)[nH]c2ccccc12)NC(=O)C(CC(C)C)NC(=O)N1[C@H](C)CCC[C@@H]1C)C(=O)O` (stereo partly specified), the IC50 was 2.1 nM in assay [1] and 9.2 nM at Endothelin-1 receptor.

With `CSCCC(NC(=O)[C@@H](Cc1c(C)[nH]c2ccccc12)NC(=O)C(CC(C)C)NC(=O)N1[C@H](C)CCC[C@@H]1C)C(=O)O` (stereo partly specified), the IC50 in assay [1] stood at 13 nM; on Endothelin-1 receptor it was 8 nM.

As to `CCCCC(NC(=O)[C@@H](Cc1c(Cl)[nH]c2ccccc12)NC(=O)C(NC(=O)N1[C@H](C)CCC[C@@H]1C)C1CC1)C(=O)O` (stereo partly specified), the IC50 amounted to 1.3 nM in assay [1] and 9.3 nM on Endothelin-1 receptor.

As to `CCCCC(NC(=O)[C@@H](Cc1c(Cl)[nH]c2ccccc12)NC(=O)C(NC(=O)N1[C@H](C)CCC[C@@H]1C)C(C)CC)C(=O)O` (stereo partly specified), the IC50 worked out at 4.6 nM in assay [1] and 51 nM on Endothelin-1 receptor.
